From the M2OR odorant receptor database
Numbering of substitutions follows the chain as printed.

Key:
Conditions in all cases: stereoisomer not certain
OR5M8 (Homo sapiens) = biological target: T1, OR5M8 (Homo sapiens) (UniProt Q8NGP6)
T1 sequence (whole entry): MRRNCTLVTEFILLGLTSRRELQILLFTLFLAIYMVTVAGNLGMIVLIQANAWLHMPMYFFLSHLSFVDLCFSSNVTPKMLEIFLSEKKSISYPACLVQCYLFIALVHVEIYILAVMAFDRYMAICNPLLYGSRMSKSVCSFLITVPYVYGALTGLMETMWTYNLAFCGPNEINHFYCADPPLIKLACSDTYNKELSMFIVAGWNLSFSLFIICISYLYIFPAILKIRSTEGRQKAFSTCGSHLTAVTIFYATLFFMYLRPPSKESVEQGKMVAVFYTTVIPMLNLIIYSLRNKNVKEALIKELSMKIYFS
Method in brief: (§1)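 Transient luciferase assays in mammalian cell lines were common, though methods varied by source. The values come from published papers and their supplementary material, with extra details from the original authors when needed. Responsive refers to a measured signal the original authors judged statistically different from baseline, and non-responsive (inactive) to the remainder.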

OR5M9 (Homo sapiens) = biological target: T2, OR5M9 (Homo sapiens) (UniProt Q8NGP3)
T2 sequence (whole entry): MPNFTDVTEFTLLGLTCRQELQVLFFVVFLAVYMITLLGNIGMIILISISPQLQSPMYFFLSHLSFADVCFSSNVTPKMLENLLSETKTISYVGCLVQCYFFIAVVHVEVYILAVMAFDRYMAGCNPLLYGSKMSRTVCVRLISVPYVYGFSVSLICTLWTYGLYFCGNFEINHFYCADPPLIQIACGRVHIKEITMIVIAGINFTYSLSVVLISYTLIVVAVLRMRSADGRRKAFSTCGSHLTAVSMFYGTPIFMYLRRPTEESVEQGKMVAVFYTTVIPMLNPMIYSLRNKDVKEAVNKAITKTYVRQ
Method in brief: as §1

OR5MA L2F C311H = test system: T3, OR5MA L2F C311H
T3 sequence (whole entry): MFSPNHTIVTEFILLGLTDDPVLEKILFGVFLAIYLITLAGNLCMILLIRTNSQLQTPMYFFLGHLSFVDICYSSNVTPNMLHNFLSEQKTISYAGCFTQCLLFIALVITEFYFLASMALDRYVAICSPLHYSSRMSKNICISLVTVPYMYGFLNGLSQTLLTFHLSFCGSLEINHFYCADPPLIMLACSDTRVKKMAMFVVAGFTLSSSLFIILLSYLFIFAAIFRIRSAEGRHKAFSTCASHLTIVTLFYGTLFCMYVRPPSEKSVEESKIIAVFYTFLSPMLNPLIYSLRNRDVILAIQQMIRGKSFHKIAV
Method in brief: as §1

OR5MA L2F Q54H C311H = test system: T4, OR5MA L2F Q54H C311H
T4 sequence (whole entry): T3 sequence (whole entry) with Q54H
Method in brief: as §1

OR5P2 (Homo sapiens) = biological target: T5, OR5P2 (Homo sapiens) (UniProt Q8WZ92)
T5 sequence (whole entry): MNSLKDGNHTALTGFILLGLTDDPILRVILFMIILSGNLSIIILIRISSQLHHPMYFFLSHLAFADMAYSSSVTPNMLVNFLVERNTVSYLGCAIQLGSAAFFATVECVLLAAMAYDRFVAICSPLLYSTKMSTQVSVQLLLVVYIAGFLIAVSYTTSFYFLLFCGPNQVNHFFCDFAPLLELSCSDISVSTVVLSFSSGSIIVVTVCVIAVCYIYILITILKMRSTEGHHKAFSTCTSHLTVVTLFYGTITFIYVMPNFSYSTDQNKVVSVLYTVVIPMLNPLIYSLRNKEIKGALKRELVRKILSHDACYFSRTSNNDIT
Method in brief: as §1

OR5P3 (Homo sapiens) = biological target: T6, OR5P3 (Homo sapiens) (UniProt Q8WZ94)
T6 sequence (whole entry): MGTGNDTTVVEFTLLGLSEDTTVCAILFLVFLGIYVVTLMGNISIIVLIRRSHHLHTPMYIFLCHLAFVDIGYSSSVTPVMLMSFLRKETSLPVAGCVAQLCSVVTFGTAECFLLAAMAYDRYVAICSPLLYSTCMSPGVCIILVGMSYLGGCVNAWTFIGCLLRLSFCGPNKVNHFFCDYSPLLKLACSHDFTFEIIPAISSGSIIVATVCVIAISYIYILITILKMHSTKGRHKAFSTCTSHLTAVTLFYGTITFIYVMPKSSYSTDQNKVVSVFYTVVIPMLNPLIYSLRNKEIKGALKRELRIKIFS
Method in brief: as §1

OR5P3 L301R = test system: T7, OR5P3 L301R
T7 sequence (whole entry): T6 sequence (whole entry) with L301R
Method in brief: as §1

OR5R1 C122R S128G F184L = test system: T8, OR5R1 C122R S128G F184L
T8 sequence (whole entry): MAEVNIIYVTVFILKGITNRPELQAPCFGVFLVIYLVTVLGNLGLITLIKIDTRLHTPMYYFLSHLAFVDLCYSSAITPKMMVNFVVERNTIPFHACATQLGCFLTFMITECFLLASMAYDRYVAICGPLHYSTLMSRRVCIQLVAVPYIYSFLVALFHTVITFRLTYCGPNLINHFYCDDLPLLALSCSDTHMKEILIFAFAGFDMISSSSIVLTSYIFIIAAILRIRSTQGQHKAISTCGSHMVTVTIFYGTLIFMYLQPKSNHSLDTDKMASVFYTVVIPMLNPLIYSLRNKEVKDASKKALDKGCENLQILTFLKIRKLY
Method in brief: as §1

OR5T1 (Homo sapiens) = biological target: T9, OR5T1 (Homo sapiens) (UniProt Q8NG75)
T9 sequence (whole entry): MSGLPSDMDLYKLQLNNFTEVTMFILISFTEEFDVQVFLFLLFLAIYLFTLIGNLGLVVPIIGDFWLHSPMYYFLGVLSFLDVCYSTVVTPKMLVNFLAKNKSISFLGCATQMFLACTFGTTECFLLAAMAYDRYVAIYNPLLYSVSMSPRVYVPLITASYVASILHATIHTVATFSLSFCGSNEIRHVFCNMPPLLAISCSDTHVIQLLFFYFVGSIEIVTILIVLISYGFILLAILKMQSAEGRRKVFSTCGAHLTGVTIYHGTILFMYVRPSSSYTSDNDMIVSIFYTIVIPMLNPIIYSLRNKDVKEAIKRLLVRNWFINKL
Method in brief: as §1

OR5T2 (Homo sapiens) = biological target: T10, OR5T2 (Homo sapiens) (UniProt Q8NGG2)
T10 sequence (whole entry): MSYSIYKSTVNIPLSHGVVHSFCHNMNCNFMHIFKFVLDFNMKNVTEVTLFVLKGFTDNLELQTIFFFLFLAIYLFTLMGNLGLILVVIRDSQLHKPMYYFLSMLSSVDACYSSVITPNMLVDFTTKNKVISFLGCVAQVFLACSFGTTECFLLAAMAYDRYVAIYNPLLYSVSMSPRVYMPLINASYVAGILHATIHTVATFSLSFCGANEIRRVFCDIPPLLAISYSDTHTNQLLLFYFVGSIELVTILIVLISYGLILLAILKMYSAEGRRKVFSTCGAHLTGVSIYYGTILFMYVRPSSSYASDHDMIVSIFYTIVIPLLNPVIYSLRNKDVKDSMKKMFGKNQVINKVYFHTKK
Method in brief: as §1

OR5T2 S4G = test system: T11, OR5T2 S4G
T11 sequence (whole entry): T10 sequence (whole entry) with S4G
Method in brief: as §1

OR5T3 (Homo sapiens) = biological target: T12, OR5T3 (Homo sapiens) (UniProt Q8NGG3)
T12 sequence (whole entry): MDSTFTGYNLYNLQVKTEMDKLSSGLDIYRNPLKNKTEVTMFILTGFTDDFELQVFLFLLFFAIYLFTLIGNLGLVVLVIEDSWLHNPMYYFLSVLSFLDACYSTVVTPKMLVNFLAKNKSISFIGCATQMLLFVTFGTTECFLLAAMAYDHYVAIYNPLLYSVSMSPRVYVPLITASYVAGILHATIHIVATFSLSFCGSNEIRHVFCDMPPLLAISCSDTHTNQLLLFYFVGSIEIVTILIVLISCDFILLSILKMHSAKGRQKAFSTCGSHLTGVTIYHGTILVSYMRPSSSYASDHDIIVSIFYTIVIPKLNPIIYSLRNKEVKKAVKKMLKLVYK
Method in brief: as §1

OR5V1 (Homo sapiens) = biological target: T13, OR5V1 (Homo sapiens) (UniProt Q9UGF6)
T13 sequence (whole entry): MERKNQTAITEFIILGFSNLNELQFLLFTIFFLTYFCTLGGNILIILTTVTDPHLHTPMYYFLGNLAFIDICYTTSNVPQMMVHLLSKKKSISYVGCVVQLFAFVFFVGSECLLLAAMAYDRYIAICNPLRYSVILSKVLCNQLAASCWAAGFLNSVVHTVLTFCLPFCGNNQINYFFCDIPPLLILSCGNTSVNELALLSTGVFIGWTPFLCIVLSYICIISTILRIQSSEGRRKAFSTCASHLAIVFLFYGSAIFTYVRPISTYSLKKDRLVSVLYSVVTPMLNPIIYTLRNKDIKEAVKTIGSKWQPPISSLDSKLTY
Method in brief: as §1

OR5W2 (Homo sapiens) = biological target: T14, OR5W2 (Homo sapiens) (UniProt Q8NH69)
T14 sequence (whole entry): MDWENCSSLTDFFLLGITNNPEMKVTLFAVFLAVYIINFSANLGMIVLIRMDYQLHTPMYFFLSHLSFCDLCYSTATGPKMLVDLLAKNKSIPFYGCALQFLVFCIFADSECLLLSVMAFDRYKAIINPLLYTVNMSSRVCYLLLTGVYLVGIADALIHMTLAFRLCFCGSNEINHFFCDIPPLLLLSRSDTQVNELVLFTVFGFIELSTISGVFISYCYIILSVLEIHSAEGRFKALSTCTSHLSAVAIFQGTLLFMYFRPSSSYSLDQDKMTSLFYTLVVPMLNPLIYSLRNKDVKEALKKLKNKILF
Method in brief: as §1

OR5W2 R189C = test system: T15, OR5W2 R189C
T15 sequence (whole entry): T14 sequence (whole entry) with R189C
Method in brief: as §1

OR6A2 (Homo sapiens) = biological target: T16, OR6A2 (Homo sapiens) (UniProt O95222)
T16 sequence (whole entry): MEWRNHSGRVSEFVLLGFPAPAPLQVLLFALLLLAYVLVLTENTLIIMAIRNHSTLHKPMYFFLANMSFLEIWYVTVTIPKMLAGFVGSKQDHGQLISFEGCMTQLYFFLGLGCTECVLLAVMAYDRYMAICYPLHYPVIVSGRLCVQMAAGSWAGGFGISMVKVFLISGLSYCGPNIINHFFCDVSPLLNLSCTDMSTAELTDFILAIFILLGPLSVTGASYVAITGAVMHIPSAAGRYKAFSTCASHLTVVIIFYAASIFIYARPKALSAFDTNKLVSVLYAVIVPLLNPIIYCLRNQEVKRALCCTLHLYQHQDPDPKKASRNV
Method in brief: as §1

OR6A2 I50V = test system: T17, OR6A2 I50V
T17 sequence (whole entry): T16 sequence (whole entry) with I50V
Method in brief: as §1

OR6B1 (Homo sapiens) = biological target: T18, OR6B1 (Homo sapiens) (UniProt O95007)
T18 sequence (whole entry): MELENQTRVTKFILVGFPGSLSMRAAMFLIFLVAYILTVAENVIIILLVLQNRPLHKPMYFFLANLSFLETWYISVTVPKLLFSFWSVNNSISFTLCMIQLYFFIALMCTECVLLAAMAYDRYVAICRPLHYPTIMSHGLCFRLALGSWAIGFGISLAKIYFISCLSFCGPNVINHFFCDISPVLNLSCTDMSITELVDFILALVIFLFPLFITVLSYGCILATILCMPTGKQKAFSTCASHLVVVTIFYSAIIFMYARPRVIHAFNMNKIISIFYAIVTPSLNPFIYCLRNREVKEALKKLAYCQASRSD
Method in brief: as §1

OR6B2 (Homo sapiens) = biological target: T19, OR6B2 (Homo sapiens) (UniProt Q6IFH4)
T19 sequence (whole entry): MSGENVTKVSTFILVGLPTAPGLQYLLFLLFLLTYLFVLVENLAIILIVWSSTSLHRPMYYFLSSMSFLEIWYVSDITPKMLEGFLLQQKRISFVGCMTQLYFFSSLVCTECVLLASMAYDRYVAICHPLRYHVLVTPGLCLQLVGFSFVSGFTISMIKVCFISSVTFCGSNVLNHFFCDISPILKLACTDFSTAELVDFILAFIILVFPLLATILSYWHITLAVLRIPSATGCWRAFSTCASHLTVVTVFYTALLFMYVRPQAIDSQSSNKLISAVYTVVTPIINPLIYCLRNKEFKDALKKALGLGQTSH
Method in brief: as §1

OR6B2 R122C C179R = test system: T20, OR6B2 R122C C179R
T20 sequence (whole entry): T19 sequence (whole entry) with R122C, C179R
Method in brief: as §1

Measured: odorant receptor agonist call;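 further: active if original authors judged signal statistically different from baseline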

CCC1OC(=O)C(O)=C1C (stereo not drawn)
inactive: OR5M8 (Homo sapiens) | OR5M9 (Homo sapiens) | OR5MA L2F C311H | OR5MA L2F Q54H C311H | OR5P2 (Homo sapiens) | OR5P3 (Homo sapiens) | OR5P3 L301R | OR5R1 C122R S128G F184L | OR5T1 (Homo sapiens) | OR5T2 (Homo sapiens) | OR5T2 S4G | OR5T3 (Homo sapiens) | OR5V1 (Homo sapiens) | OR5W2 (Homo sapiens) | OR5W2 R189C | OR6A2 (Homo sapiens) | OR6A2 I50V | OR6B1 (Homo sapiens) | OR6B2 (Homo sapiens) | OR6B2 R122C C179R

CCCCC(S)C(C)CO (stereo not drawn)
inactive: OR5M8 (Homo sapiens) | OR5M9 (Homo sapiens) | OR5P2 (Homo sapiens) | OR5P3 (Homo sapiens) | OR5T1 (Homo sapiens) | OR5T2 (Homo sapiens) | OR5T3 (Homo sapiens) | OR5V1 (Homo sapiens) | OR5W2 (Homo sapiens) | OR6A2 (Homo sapiens) | OR6B1 (Homo sapiens) | OR6B2 (Homo sapiens)

CCCCCCOC(C)=O
inactive: OR5P3 (Homo sapiens)

CC1=C(O)C(=O)OC1C (stereo not drawn)
inactive: OR5M8 (Homo sapiens) | OR5M9 (Homo sapiens) | OR5MA L2F C311H | OR5MA L2F Q54H C311H | OR5P2 (Homo sapiens) | OR5P3 (Homo sapiens) | OR5P3 L301R | OR5R1 C122R S128G F184L | OR5T1 (Homo sapiens) | OR5T2 (Homo sapiens) | OR5T2 S4G | OR5T3 (Homo sapiens) | OR5V1 (Homo sapiens) | OR5W2 (Homo sapiens) | OR5W2 R189C | OR6A2 (Homo sapiens) | OR6A2 I50V | OR6B1 (Homo sapiens) | OR6B2 (Homo sapiens) | OR6B2 R122C C179R
